From ChEMBL document CHEMBL1938381, “Design, synthesis, and structure-activity relationship studies of conformationally restricted mutilin 14-carbamates” (2012)
≈ marks a conversion by molar mass, not a printed value.

Key:
Type in all cases: functional
[1] = test system: Staphylococcus epidermidis; assay: Antibacterial activity against methicillin-susceptible Staphylococcus epidermidis by agar microdilution method
Summary of the method: (§1)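 MIC by agar microdilution following NCCLS standard M7-A6 (2003), tested against clinical isolates: MRSA n = 6, MRSE n = 5, MSSA n = 5, MSSE n = 5; values given as a single MIC or a range across isolates.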

[2] = test system: Staphylococcus epidermidis; assay: Antibacterial activity against methicillin-resistant Staphylococcus epidermidis by agar microdilution method; summary of the method: as §1
[3] = test system: Staphylococcus aureus; assay: Antibacterial activity against methicillin-resistant Staphylococcus aureus by agar microdilution method; summary of the method: as §1
[4] = test system: Streptococcus pneumoniae; assay: Antibacterial activity against Streptococcus pneumoniae by agar microdilution method
Summary of the method: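 MIC read by agar microdilution following NCCLS standard M7-A6 (2003), against a panel of 3 Streptococcus pneumoniae clinical isolates. Values in µg/mL, given as a range where the isolates differed.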

[5] = test system: Staphylococcus aureus; assay: Antibacterial activity against methicillin-susceptible Staphylococcus aureus by agar microdilution method; summary of the method: as §1

SMILES	MIC [1] [µg/mL]	MIC [2] [µg/mL]	MIC [3] [µg/mL]	MIC [4] [µg/mL]	MIC [5] [µg/mL]
C=C[C@]1(C)C[C@@H](OC(=O)N2Cc3c(NC(=O)[C@@H](N)C(C)C)cccc3C2=O)[C@]2(C)[C@H](C)CC[C@]3(CCC(=O)[C@H]32)[C@@H](C)[C@@H]1O.Cl	0.5	0.5	0.5	0.5	0.5
C=C[C@]1(C)C[C@@H](OC(=O)N2Cc3ccc(NC(=O)[C@H](C)N)cc3C2=O)[C@]2(C)[C@H](C)CC[C@]3(CCC(=O)[C@H]32)[C@@H](C)[C@@H]1O.Cl	0.5	0.5	0.5	0.5	0.5
C=C[C@]1(C)C[C@@H](OC(=O)N2Cc3ccc(NC(=O)[C@@H](N)C(C)C)cc3C2=O)[C@]2(C)[C@H](C)CC[C@]3(CCC(=O)[C@H]32)[C@@H](C)[C@@H]1O.Cl	1	1	1	2	1
C=C[C@]1(C)C[C@@H](OC(=O)N2CCc3cc(OC)ccc3C2=O)[C@]2(C)[C@H](C)CC[C@]3(CCC(=O)[C@H]32)[C@@H](C)[C@@H]1O	1 (≈ 1.91 µM)	0.5 (≈ 0.955 µM)	2 (≈ 3.82 µM)	2 (≈ 3.82 µM)	1 (≈ 1.91 µM)
C=C[C@]1(C)C[C@@H](OC(=O)N2CCc3ccccc3C2=O)[C@]2(C)[C@H](C)CC[C@]3(CCC(=O)[C@H]32)[C@@H](C)[C@@H]1O	0.25 (≈ 0.506 µM)	0.25 (≈ 0.506 µM)	0.25 (≈ 0.506 µM)	0.25 (≈ 0.506 µM)	0.25 (≈ 0.506 µM)
C=C[C@]1(C)C[C@@H](OC(=O)N2CCc3ccc([N+](=O)[O-])cc3C2=O)[C@]2(C)[C@H](C)CC[C@]3(CCC(=O)[C@H]32)[C@@H](C)[C@@H]1O	1 (≈ 1.86 µM)	1 (≈ 1.86 µM)	1 (≈ 1.86 µM)	2 (≈ 3.71 µM)	1 (≈ 1.86 µM)
C=C[C@]1(C)C[C@@H](OC(=O)N2CCc3cc(OCCN4CCOCC4)ccc3C2=O)[C@]2(C)[C@H](C)CC[C@]3(CCC(=O)[C@H]32)[C@@H](C)[C@@H]1O	0.5 (≈ 0.803 µM)	0.5 (≈ 0.803 µM)	0.5 (≈ 0.803 µM)	0.5 (≈ 0.803 µM)	0.5 (≈ 0.803 µM)
C=C[C@]1(C)C[C@@H](OC(=O)N2CCc3cc(OCCN4CCCCC4)ccc3C2=O)[C@]2(C)[C@H](C)CC[C@]3(CCC(=O)[C@H]32)[C@@H](C)[C@@H]1O	0.5 (≈ 0.805 µM)	1 (≈ 1.61 µM)	0.5 (≈ 0.805 µM)	1 (≈ 1.61 µM)	0.5 (≈ 0.805 µM)
C=C[C@]1(C)C[C@@H](OC(=O)N2CCc3cc(OCCN4CCN(C)CC4)ccc3C2=O)[C@]2(C)[C@H](C)CC[C@]3(CCC(=O)[C@H]32)[C@@H](C)[C@@H]1O	0.5 (≈ 0.786 µM)	0.5 (≈ 0.786 µM)	0.5 (≈ 0.786 µM)	0.5 (≈ 0.786 µM)	0.5 (≈ 0.786 µM)
C=C[C@]1(C)C[C@@H](OC(=O)N2CCc3cc(OCCCN4CCOCC4)ccc3C2=O)[C@]2(C)[C@H](C)CC[C@]3(CCC(=O)[C@H]32)[C@@H](C)[C@@H]1O	0.5 (≈ 0.785 µM)	0.5 (≈ 0.785 µM)	0.5 (≈ 0.785 µM)	0.5 (≈ 0.785 µM)	0.5 (≈ 0.785 µM)
C=C[C@]1(C)C[C@@H](OC(=O)N2CCc3cc(OCCCN4CCCCC4)ccc3C2=O)[C@]2(C)[C@H](C)CC[C@]3(CCC(=O)[C@H]32)[C@@H](C)[C@@H]1O	0.5 (≈ 0.788 µM)	0.5 (≈ 0.788 µM)	0.5 (≈ 0.788 µM)	0.5 (≈ 0.788 µM)	0.5 (≈ 0.788 µM)
C=C[C@]1(C)C[C@@H](OC(=O)N2CCc3cc(OCCCN4CCN(C)CC4)ccc3C2=O)[C@]2(C)[C@H](C)CC[C@]3(CCC(=O)[C@H]32)[C@@H](C)[C@@H]1O	0.5 (≈ 0.769 µM)	0.5 (≈ 0.769 µM)	0.5 (≈ 0.769 µM)	0.5 (≈ 0.769 µM)	0.5 (≈ 0.769 µM)
C=C[C@]1(C)C[C@@H](OC(=O)N2CCc3cc(OCCCCN4CCOCC4)ccc3C2=O)[C@]2(C)[C@H](C)CC[C@]3(CCC(=O)[C@H]32)[C@@H](C)[C@@H]1O	0.5 (≈ 0.768 µM)	0.5 (≈ 0.768 µM)	0.5 (≈ 0.768 µM)	0.5 (≈ 0.768 µM)	0.5 (≈ 0.768 µM)
C=C[C@]1(C)C[C@@H](OC(=O)N2CCc3ccc(N)cc3C2=O)[C@]2(C)[C@H](C)CC[C@]3(CCC(=O)[C@H]32)[C@@H](C)[C@@H]1O	0.0625 (≈ 0.123 µM)	0.0625 (≈ 0.123 µM)	0.0625 (≈ 0.123 µM)	0.0625 (≈ 0.123 µM)	0.0625 (≈ 0.123 µM)
C=C[C@]1(C)C[C@@H](OC(=O)NC(=O)c2ccc(OC)cc2)[C@]2(C)[C@H](C)CC[C@]3(CCC(=O)[C@H]32)[C@@H](C)[C@@H]1O	–	–	–	0.0625 (≈ 0.126 µM)	–
CC(=O)NC[C@H]1CN(c2ccc(N3CCOCC3)c(F)c2)C(=O)O1 [LINEZOLID]	0.5 (≈ 1.48 µM)	–	–	–	0.5 (≈ 1.48 µM)
C=C[C@]1(C)C[C@@H](OC(=O)CS[C@@H]2C[C@H]3CC[C@@H](C2)N3C)[C@]2(C)[C@H](C)CC[C@]3(CCC(=O)[C@H]32)[C@@H](C)[C@@H]1O [RETAPAMULIN]	0.0625 (≈ 0.121 µM)	0.125 (≈ 0.241 µM)	0.125 (≈ 0.241 µM)	0.0625 (≈ 0.121 µM)	0.0625 (≈ 0.121 µM)
